Data taken from ChEMBL document CHEMBL3352144, “Cytotoxic Spliceostatins from Burkholderia sp. and Their Semisynthetic Analogues” (J Nat Prod, 2014).
pIC50: −log10 of the molar value.

Tests used:
MDA-MB-468 = assay: Cytotoxicity against human MDA-MB-468 cells after 4 days by MTS/cell proliferation assay; type: functional, cell-based; conditions: MDA-MB-468, 96 h
How it was run: (§1)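 Cells seeded in 96-well plates and dosed next day with 10 concentrations in 3-fold serial dilution, in duplicate. Incubated 4 days at 37 °C/5% CO2. Viability read by MTS or CellTiter-Glo luminescence. IC50 from four-parameter logistic fit.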

BT-474 = assay: Cytotoxicity against human BT474 cells after 4 days by MTS/cell proliferation assay; type: functional, cell-based; conditions: BT-474, 96 h; how it was run: as §1
NCI-N87 = assay: Cytotoxicity against human NCI-N87 cells after 4 days by MTS/cell proliferation assay; type: functional, cell-based; conditions: NCI-N87, 96 h; how it was run: as §1
NCI-H1975 = assay: Cytotoxicity against human NCI-H1975 cells after 4 days by MTS/cell proliferation assay; type: functional, cell-based; conditions: NCI-H1975, 96 h; how it was run: as §1
[1] = Cytotoxicity against human MDA-MB-DYT2 cells after 4 days by MTS/cell proliferation assay; type: functional, cell-based; conditions: 96 h; how it was run: as §1
[2] = 1-Octanol-buffer partition coefficient, log D of the compound at pH 7.4 by shake flask method; type: physicochemical
How it was run: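 Shake-flask partition: 10 mM DMSO stock added to 1-octanol/pH 7.4 phosphate buffer (1:1, mutually presaturated), mixed 15 min at room temperature, centrifuged 1006g 10 min to split phases. Each phase was sampled, diluted and quantified by LC-MS/MS. Run in duplicate, typical CV ~20%.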

SMILES | pIC50 (MDA-MB-468) | pIC50 (BT-474) | pIC50 (NCI-N87) | pIC50 (NCI-H1975) | pIC50 [1] | logD [2]
CC(=O)O[C@@H](C)/C=C\C(=O)N[C@@H]1C[C@H](C)[C@H](C/C=C(C)/C=C/[C@@H]2C[C@](O)(CCl)C[C@@H](CC(=O)O)O2)O[C@@H]1C | 8.87 | 8.73 | 9.19 | – | – | –
CC(=O)O[C@@H](C)/C=C\C(=O)N[C@@H]1C[C@H](C)[C@H](C/C=C(C)/C=C/[C@@H]2C[C@]3(CO3)C[C@@H](CC(=O)O)O2)O[C@@H]1C | 8.47 | 8.32 | 8.70 | 8.44 | 8.04 | 0.077
C=C1C[C@@H](CC(=O)O)O[C@H](/C=C/C(C)=C/C[C@@H]2O[C@H](C)[C@H](NC(=O)/C=C\[C@H](C)OC(C)=O)C[C@@H]2C)C1 | – | – | – | 7.52 | – | –
C=C1C[C@@H](CC(=O)O)O[C@H](/C=C/C(C)=C/C[C@@H]2O[C@H](C)[C@H](NC(=O)/C=C\[C@H](C)OC(C)=O)C[C@@H]2C)[C@H]1O | – | – | – | 6.02 | – | –
CC(=O)O[C@@H](C)/C=C\C(=O)N[C@@H]1C[C@H](C)[C@H](C/C=C(C)/C=C/[C@@H]2CC(C)=CC(=O)O2)O[C@@H]1C | 8.81 | 8.43 | 8.44 | – | 8.38 | –
CC(=O)O[C@@H](C)/C=C\C(=O)N[C@@H]1C[C@H](C)[C@H](C/C=C(C)/C=C/C(=O)O)O[C@@H]1C | – | < 7.00 | < 7.00 | – | < 7.00 | –
CC(=O)O[C@@H](C)/C=C\C(=O)N[C@@H]1C[C@H](C)[C@H](C/C=C(C)/C=C/[C@@H]2C[C@](O)(CCl)C[C@@H](CC(=O)OC[C@@]3(O)[C@H](O)[C@@H](/C=C/C(C)=C/C[C@@H]4O[C@H](C)[C@H](NC(=O)/C=C\[C@H](C)OC(C)=O)C[C@@H]4C)O[C@](C)(O)[C@@H]3O)O2)O[C@@H]1C | – | 8.42 | 8.73 | – | 8.51 | –
CC(=O)O[C@@H](C)/C=C\C(=O)N[C@@H]1C[C@H](C)[C@H](C/C=C(C)/C=C/[C@H]2O[C@@H]3CC(=O)O[C@@](CCl)(C3)[C@@H]2O)O[C@@H]1C | < 7.00 | – | < 7.00 | – | < 7.00 | –
COC(=O)C[C@@H]1C[C@@]2(CO2)[C@H](O)[C@@H](/C=C/C(C)=C/C[C@@H]2O[C@H](C)[C@H](NC(=O)/C=C\[C@H](C)OC(C)=O)C[C@@H]2C)O1 | – | 9.06 | 9.11 | – | 8.90 | 2.23
CCCNC(=O)C[C@@H]1C[C@@]2(CO2)C[C@@H](/C=C/C(C)=C/C[C@@H]2O[C@H](C)[C@H](NC(=O)/C=C\[C@H](C)OC(C)=O)C[C@@H]2C)O1 | 8.77 | 8.60 | 8.22 | 8.62 | – | 3.72
CCCNC(=O)C[C@@H]1C[C@@]2(CO2)[C@H](O)[C@@H](/C=C/C(C)=C/C[C@@H]2O[C@H](C)[C@H](NC(=O)/C=C\[C@H](C)OC(C)=O)C[C@@H]2C)O1 | 9.96 | 9.72 | 9.19 | 9.55 | 9.54 | 2.21
CC(=O)O[C@H]1C(=O)[C@@]2(C)[C@H]([C@H](OC(=O)c3ccccc3)[C@]3(O)C[C@H](OC(=O)[C@H](O)[C@@H](NC(=O)c4ccccc4)c4ccccc4)C(C)=C1C3(C)C)[C@]1(OC(C)=O)CO[C@@H]1C[C@@H]2O [PACLITAXEL] | 8.14 | 8.08 | 8.12 | 8.10 | 8.22 | –
CC(=O)O[C@@H](C)/C=C\C(=O)N[C@@H]1C[C@H](C)[C@H](C/C=C(C)/C=C/[C@H]2O[C@H](CC(=O)O)C[C@@]3(CO3)[C@@H]2O)O[C@@H]1C [THAILANSTATIN A] | 6.85 | 6.84 | 7.23 | 6.49 | 6.79 | -0.658
CC(=O)O[C@@H](C)/C=C\C(=O)N[C@@H]1C[C@H](C)[C@H](C/C=C(C)/C=C/[C@H]2O[C@H](CC(=O)O)C[C@@](O)(CCl)[C@@H]2O)O[C@@H]1C [THAILANSTATIN B] | < 7.00 | < 7.00 | < 7.00 | – | – | –
